In brackets after ≈: the same amount, converted by molar mass.
Columns and labels:
[1] = test system: L1210; assay: Dose inhibiting L1210/0 murine leukemia cell proliferation by 50%; type: functional; details: Mus musculus, read-out: ID50 (the source's name)
Summary of the method: (§1)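 L1210 cells (5×10^4 per well) grown in Eagle's MEM with 10% inactivated fetal calf serum, 2 mM L-glutamine, 0.075% NaHCO3, then exposed to varying test compound concentrations for 48 h at 37 °C in humidified CO2 atmosphere; growth linear over this period. Cells counted by Coulter counter; ID50 = concentration reducing living cell number by 50%.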

[2] = test system: L1210; assay: Dose inhibiting L1210/0 murine leukemia cell proliferation by 50% in presence of 125 ug/mL of dUrd.; type: functional; details: Mus musculus, read-out: ID50 (the source's name)
[3] = test system: L1210; assay: Dose inhibiting L1210/Br-dUrd murine leukemia cell proliferation by 50%; type: functional; details: Mus musculus, read-out: ID50 (the source's name); summary of the method: as §1
[4] = Ki/Km values of L1210/0 dTMP synthase for the compound was determined.
[5] = Ratio of ID50 for L1210/0 cell growth and ID50 for L1210/BdUrd cell growth.; type: functional
[6] = Ratio of ID50 upon addition of dThd to the ID50 upon addition of dUrd against the L1210/0 cell proliferation.; type: functional
[7] = test system: L1210; assay: Dose inhibiting L1210/0 murine leukemia cell proliferation by 50% in presence of 5 ug/mL of dThd.; type: functional; details: Mus musculus, read-out: ID50 (the source's name)
[8] = test system: L1210; assay: Dose inhibiting L1210/0 murine leukemia cell proliferation by 50% in presence of 500 ug/mL of dCyd.; type: functional; details: Mus musculus, read-out: ID50 (the source's name)

| SMILES | IC50 [1] | IC50 [2] | IC50 [3] | Ratio [4] | IC50 [7] | IC50 [8] | Ratio [5] | Ratio [6] |
| --- | --- | --- | --- | --- | --- | --- | --- | --- |
| O=c1[nH]c(=O)n([C@H]2C[C@H](O)[C@@H](CO)O2)cc1F [FLOXURIDINE] | 0.001 µg/mL (≈ 0.00406 µM) | 0.02 µg/mL | 1.75 µg/mL (≈ 7.11 µM) | 66.5 | 34 µg/mL | – | 1750 | 1700 |
| O=c1[nH]c(=O)n([C@H]2C[C@H](O)[C@@H](COP3(=O)OCC(F)(F)CO3)O2)cc1F | 0.003 µg/mL (≈ 0.00746 µM) | 0.048 µg/mL | 2.42 µg/mL (≈ 6.02 µM) | > 110 | 270 µg/mL | 0.036 µg/mL | 807 | 5637 |

Further lines, with some results ahead:

| IC50 [1] | IC50 [2] | IC50 [3] | Ratio [4] | IC50 [7] | IC50 [8] | SMILES | Ratio [5] | Ratio [6] |
| --- | --- | --- | --- | --- | --- | --- | --- | --- |
| 0.002 µg/mL (≈ 0.00613 µM) | 0.044 µg/mL | 2.43 µg/mL (≈ 7.45 µM) | 0.0099 | > 100 µg/mL | – | O=c1[nH]c(=O)n([C@H]2C[C@H](O)[C@@H](COP(=O)(O)O)O2)cc1F [5-FLUORODEOXYURIDYLATE] | 1215 | >2273 |
| 0.275 µg/mL (≈ 0.751 µM) | 13.2 µg/mL | 197 µg/mL (≈ 538 µM) | > 110 | > 100 µg/mL | 1.38 µg/mL | O=c1[nH]c(=O)n([C@H]2C[C@H](O)[C@@H](COP3(=O)OCCCO3)O2)cc1F | 716 | >7.58 |
| 0.32 µg/mL (≈ 0.837 µM) | 3.87 µg/mL | 165 µg/mL (≈ 432 µM) | > 60 | > 1000 µg/mL | 2.04 µg/mL | O=c1[nH]c(=O)n([C@H]2C[C@H](O)[C@@H](COP3(=O)OCC(O)CO3)O2)cc1F (stereo partly drawn) | 516 | >258 |
